Assay [1] addresses T1, Glucocorticoid receptor (Homo sapiens, UniProt P04150).
T1 sequence (P04150 whole entry): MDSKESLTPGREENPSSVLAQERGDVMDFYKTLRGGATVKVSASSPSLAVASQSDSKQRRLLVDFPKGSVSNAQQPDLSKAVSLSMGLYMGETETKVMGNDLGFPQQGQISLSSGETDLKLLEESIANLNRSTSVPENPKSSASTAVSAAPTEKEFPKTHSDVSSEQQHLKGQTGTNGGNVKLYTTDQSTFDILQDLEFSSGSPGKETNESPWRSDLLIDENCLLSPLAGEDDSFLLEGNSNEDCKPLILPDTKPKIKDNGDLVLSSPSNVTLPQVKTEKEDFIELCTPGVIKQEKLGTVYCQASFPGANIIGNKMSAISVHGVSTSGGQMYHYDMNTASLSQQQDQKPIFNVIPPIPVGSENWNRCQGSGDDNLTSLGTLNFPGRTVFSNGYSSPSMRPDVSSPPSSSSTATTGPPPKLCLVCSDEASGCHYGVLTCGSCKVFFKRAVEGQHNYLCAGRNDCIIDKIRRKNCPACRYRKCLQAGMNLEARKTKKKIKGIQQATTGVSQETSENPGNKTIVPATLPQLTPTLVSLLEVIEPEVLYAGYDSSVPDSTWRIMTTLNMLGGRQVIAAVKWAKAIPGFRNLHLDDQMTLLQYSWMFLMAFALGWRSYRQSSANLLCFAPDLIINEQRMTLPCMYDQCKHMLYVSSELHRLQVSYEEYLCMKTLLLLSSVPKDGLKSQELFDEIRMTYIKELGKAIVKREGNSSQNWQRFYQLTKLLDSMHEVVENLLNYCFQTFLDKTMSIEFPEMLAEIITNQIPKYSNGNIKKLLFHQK
Description: Competitive binding affinity to glucocorticoid receptor (unknown origin) expressed in baculovirus-infected cell system after 1 hr by fluorescence polarization assay in presence of tetramethylrhodamine-labeled dexamethasone. Put shortly: (§1)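 Lysates of baculovirus-infected insect cells co-expressing receptor with HSP-70, HSP-90 and p23 (GR diluted 300-fold, MR 17-fold). Probe 5 nM tetramethylrhodamine-dexamethasone in TES/KCl/molybdate/EDTA/CHAPS/glycerol/DTT buffer, pH 7.4, 1% DMSO. 1 h at room temperature in the dark; fluorescence polarization read (ex 550/em 580 nm). Background set with 2 μM dexamethasone. IC50 from duplicate 11-point curves, four-parameter fit, mean of at least two determinations.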
In general terms: Polarisation of emitted light reports the rotation of a fluorescent probe.

In assay [2] the target is T2, Glucocorticoid receptor (Homo sapiens) (UniProt P04150).
T2 sequence (whole entry): T1 sequence (P04150 whole entry)
As to the kind of experiment: Agonist activity at glucocorticoid receptor in human HeLa cells transfected with luciferase gene linked to MMTV promoter assessed as induction of luciferase transactivation activity at 2 uM after 6 hrs by luminescence assay. The format is cell-based. Put shortly:
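HeLa cells stably carrying an MMTV-luciferase construct, plated the day before at 25000/well in DMEM with 3% FBS. Medium replaced, then compound added (0.2% DMSO final); 1 μM dexamethasone wells = 100% induction, vehicle = background. Incubated 6 h at 37 °C, 5% CO2. Luminescence read after lysis; activation expressed as % of positive control. Top concentration 2 μM.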

Assay [3] deals with T2, Glucocorticoid receptor (Homo sapiens). As to the kind of experiment: Transrepression activity at glucocorticoid receptor in human fibroblasts assessed as inhibition of IL-1-induced IL-6 production at 2 uM after 18 to 24 hrs relative to dexomethasone. An outline of the steps: (§2)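 Human foreskin fibroblasts grown in Iscove's medium with 10% charcoal/dextran-treated FBS, plated at 20000/well two days before. Medium replaced, then compound (0.4% DMSO final) and recombinant human IL-1 (1 ng/mL final) added. 18–24 h at 37 °C; IL-6 in medium quantified by electrochemiluminescence, DELFIA or ELISA. IC50 by four-parameter fit of duplicate 11-point curves. Efficacy relative to dexamethasone (100%); top concentration 2 μM.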

For assay [4], the target named is T1, Glucocorticoid receptor. As to the kind of experiment: Transrepression activity at glucocorticoid receptor in human fibroblasts assessed as inhibition of IL-1-induced IL-6 production after 18 to 24 hrs. Put shortly: as §2
In assay [5] the target is T3, Mineralocorticoid receptor (Homo sapiens, UniProt P08235).
T3 sequence (P08235 whole entry): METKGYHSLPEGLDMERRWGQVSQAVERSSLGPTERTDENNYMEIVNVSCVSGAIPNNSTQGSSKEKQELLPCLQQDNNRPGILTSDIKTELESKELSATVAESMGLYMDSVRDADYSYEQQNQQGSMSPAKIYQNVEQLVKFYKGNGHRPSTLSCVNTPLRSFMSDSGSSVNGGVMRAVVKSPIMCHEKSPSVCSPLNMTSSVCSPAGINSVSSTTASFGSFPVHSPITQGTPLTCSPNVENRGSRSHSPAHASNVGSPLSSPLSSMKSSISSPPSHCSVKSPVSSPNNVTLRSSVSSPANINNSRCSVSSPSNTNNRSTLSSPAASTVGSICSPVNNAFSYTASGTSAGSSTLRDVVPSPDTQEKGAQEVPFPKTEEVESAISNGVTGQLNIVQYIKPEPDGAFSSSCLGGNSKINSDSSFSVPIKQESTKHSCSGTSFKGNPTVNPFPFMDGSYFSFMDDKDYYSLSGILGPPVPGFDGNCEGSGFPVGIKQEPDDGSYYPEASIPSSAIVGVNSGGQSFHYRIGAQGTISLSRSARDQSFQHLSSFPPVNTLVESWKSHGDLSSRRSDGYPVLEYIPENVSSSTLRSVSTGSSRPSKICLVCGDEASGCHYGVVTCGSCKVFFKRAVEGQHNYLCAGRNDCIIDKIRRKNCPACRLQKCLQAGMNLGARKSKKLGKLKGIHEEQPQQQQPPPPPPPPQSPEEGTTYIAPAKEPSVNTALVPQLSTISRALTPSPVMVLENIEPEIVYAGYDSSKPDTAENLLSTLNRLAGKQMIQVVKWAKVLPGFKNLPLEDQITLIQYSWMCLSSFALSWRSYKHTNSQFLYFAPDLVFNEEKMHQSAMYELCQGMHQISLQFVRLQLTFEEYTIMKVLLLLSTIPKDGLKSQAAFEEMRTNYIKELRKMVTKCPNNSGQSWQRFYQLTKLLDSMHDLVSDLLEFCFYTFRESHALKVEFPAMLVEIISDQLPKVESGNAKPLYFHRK
As to the kind of experiment: Competitive binding affinity to mineralocorticoid receptor (unknown origin) expressed in baculovirus-infected cell system after 1 hr by fluorescence polarization assay in presence of tetramethylrhodamine-labeled dexamethasone. Put shortly:
as §1

In the next assay the target is T4, Progesterone receptor (Homo sapiens, UniProt P06401).
T4 sequence (P06401 whole entry): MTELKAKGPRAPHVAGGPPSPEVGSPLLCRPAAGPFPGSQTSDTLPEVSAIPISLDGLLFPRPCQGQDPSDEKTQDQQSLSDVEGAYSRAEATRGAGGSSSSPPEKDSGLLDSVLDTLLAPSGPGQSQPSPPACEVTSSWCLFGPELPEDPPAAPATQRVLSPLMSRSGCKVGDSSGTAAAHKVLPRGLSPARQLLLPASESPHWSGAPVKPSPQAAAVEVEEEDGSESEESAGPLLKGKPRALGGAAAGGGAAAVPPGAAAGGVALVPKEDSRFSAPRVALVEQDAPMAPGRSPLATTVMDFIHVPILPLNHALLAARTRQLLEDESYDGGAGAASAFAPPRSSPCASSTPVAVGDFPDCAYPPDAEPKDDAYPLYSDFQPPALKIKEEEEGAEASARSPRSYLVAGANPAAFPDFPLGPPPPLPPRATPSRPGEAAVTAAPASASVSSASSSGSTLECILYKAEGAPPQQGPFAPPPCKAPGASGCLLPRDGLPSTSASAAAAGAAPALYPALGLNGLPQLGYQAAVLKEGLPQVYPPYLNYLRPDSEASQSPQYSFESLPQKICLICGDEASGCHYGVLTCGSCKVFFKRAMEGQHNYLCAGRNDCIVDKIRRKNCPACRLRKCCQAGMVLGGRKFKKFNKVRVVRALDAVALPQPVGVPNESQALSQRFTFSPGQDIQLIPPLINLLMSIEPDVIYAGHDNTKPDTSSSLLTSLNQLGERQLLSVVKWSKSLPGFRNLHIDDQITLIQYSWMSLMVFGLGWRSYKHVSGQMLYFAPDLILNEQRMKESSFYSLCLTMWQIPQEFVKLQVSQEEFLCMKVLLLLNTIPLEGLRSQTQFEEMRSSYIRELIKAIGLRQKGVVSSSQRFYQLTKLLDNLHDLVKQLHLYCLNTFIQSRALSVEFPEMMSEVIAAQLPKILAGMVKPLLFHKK
Description: Competitive binding affinity to progesterone receptor (unknown origin) expressed in baculovirus-infected cell system after 1 hr by fluorescence polarization assay in presence of tetramethylrhodamine-labeled RU-486. An outline of the steps: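 PR from lysate of insect cells infected with receptor baculovirus alone, diluted 13-fold. Probe 5 nM tetramethylrhodamine-labeled RU-486 in pH 7.4 TES/KCl/molybdate buffer with 1% DMSO. 1 h at room temperature in the dark, then fluorescence polarization (ex 550/em 580 nm). Background set with 2 μM RU-486. IC50 from duplicate 11-point curves, four-parameter logistic fit, mean of at least two determinations.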

The structures appear in SMILES notation. Bounds are passed on as bounds.

As for `COc1ccc(F)cc1C(C)(C)CC(O)(Cc1cc2ncncc2[nH]1)C(F)(F)F` (racemic), the IC50 (in general, the point on the concentration scale where inhibition reaches its midpoint) was 9 nM at Glucocorticoid receptor [1], 21 nM at Glucocorticoid receptor [4], greater than 2000 nM in assay [5] and greater than 2000 nM at Progesterone receptor. The Emax (commonly the size of the effect at its maximum, as opposed to the concentration needed) in assay [2] was 5%; in assay [3], 85%.

The record behind these values is ChEMBL document CHEMBL3124926, “Identification of highly efficacious glucocorticoid receptor agonists with a potential for reduced clinical bone side effects” (J Med Chem, 2014).
